Experimental data collected from several papers.
Lines come from different studies, so protocols differ.
Target: Cyclin-dependent kinase 9 (CDK9, Homo sapiens, UniProt P50750)

With `COc1ccc2c(c1)O[C@@H](c1ccc(OC)c(OC)c1)C[C@H]2NC(=O)C1(c2ccc3c(c2)OC(F)(F)O3)CC1` the remaining binding was 89% (cell-free assay, competition with immobilised ligand; 1 µM).
With `Cc1cnc(Nc2ccc(C(=O)N3CCC(N4CCCC4)CC3)cc2)nc1-c1cc2ccccc2s1` the remaining binding was 82% (binding, competition with immobilised ligand; 1 µM).
`CC(C)(C)c1ccc(-c2nc(CBr)nn2-c2cccc(O)c2)cc1` gave a remaining binding of 91% (cell-free assay, competition with immobilised ligand; 10 µM).
`O=C(c1ccc(Nc2ncc(Cl)c(-c3ccc(Cl)s3)n2)cc1)N1CCC(N2CCCC2)CC1` gave a remaining binding of 68% (binding, competition with immobilised ligand; 1 µM).
`C[C@@H](c1ccc(-n2cnc3c(N)ncnc32)cc1)N1CCc2nn(C)c(Cc3ccccc3)c2C1=O` gave a remaining binding of 85% (binding, competition with immobilised ligand; 0.1 µM).
With `CCOCCn1cc(C(=O)Nc2ccc(-n3nc(-c4cccnc4)cc3C(F)(F)F)cn2)ccc1=O` the remaining binding was 97% (cell-free assay, competition with immobilised ligand; 1 µM).
For `C[C@@H]1CCN(c2nccc(-c3cnn4ncccc34)n2)C1`, the remaining binding was 87% (binding; 1 µM).
`Nc1c(C(=O)NCc2ccc(C(=O)NCCCC3CCCCC3)cc2)cnn1-c1ccccc1` has a remaining binding of 100% (cell-free assay, competition with immobilised ligand; 0.1 µM).
With `CN(C)c1nccc(-c2cnc3ncccn23)n1` the remaining binding was 100% (binding; 1 µM).
The remaining binding of `C[C@@H]1CN(c2ccc3ncc(-c4ccc5[nH]nc(C6CC6)c5c4)n3n2)C[C@H](C)O1` is reported as 78% (binding, competition with immobilised ligand; 0.5 µM).
For `COc1ccc2c(O[C@@H]3C[C@H]4C(=O)N[C@]5(C(=O)O)CC5/C=C\CCCCC[C@H](NC(=O)OC5CCCC5)C(=O)N4C3)cc(-c3csc(NC(=O)C(C)C)n3)nc2c1C` (stereo partly shown), the remaining binding was 83% (cell-free assay, competition with immobilised ligand; 1 µM).
The remaining binding of `CNC(=O)[C@@H]1CC[C@@H](n2c(-c3ccc4cnccc4c3)nc3ccc(C(=O)NCc4cccc(C(N)=O)c4)cc32)C1` is reported as 100% (binding, competition with immobilised ligand; 1 µM).
For `N[C@@H]1CCN(c2nccc(-c3cnn4ncccc34)n2)C1`, the remaining binding was 100% (binding; 1 µM).
For `O=C(NCC1CCOCC1)c1n[nH]cc1NC(=O)c1c(F)cccc1F`, the remaining binding was 83% (binding, competition with immobilised ligand; 1 µM).
`CCC(=O)N[C@H]1CC[C@@H](C(=O)N(C)c2ccc(-c3nc4ccccc4o3)cc2)C1` gave a remaining binding of 95% (cell-free assay, competition with immobilised ligand; 1 µM).
`CN(C)c1ncc(F)c(-c2cnn3ncccc23)n1` gave a remaining binding of 100% (binding; 1 µM).
